# Measurements published in ChEMBL document CHEMBL3822412, “Exploiting Protein Conformational Change to Optimize Adenosine-Derived Inhibitors of HSP70” (J Med Chem, 2016).
# Target: Heat shock cognate 71 kDa protein (Homo sapiens, UniProt P11142)
# Test: Binding affinity to human truncated HSC70 NBD (1 to 381 residues) by SPR analysis
# Conditions: read-out: Kd
# Procedure, shortened: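 Human HSC70-NBD (residues 1-381) amine-coupled to a CM5 chip to ~5000 RU, with 750 µM ADP present during coupling. Running buffer PBS pH 7.4 with 0.05% Tween20 and 5% DMSO. Eight-point dose response over 50–2000, 5–200 or 0.0625–2.5 µM. Flow 30 µL/min, 60 s injection, 120 s dissociation, no regeneration, unmodified reference cell. KD taken from equilibrium binding curves fitted to a 1:1 model. Geometric mean ± SEM, n≥3.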
# Chain of Heat shock cognate 71 kDa protein (P11142 whole entry, the tested form may be a part): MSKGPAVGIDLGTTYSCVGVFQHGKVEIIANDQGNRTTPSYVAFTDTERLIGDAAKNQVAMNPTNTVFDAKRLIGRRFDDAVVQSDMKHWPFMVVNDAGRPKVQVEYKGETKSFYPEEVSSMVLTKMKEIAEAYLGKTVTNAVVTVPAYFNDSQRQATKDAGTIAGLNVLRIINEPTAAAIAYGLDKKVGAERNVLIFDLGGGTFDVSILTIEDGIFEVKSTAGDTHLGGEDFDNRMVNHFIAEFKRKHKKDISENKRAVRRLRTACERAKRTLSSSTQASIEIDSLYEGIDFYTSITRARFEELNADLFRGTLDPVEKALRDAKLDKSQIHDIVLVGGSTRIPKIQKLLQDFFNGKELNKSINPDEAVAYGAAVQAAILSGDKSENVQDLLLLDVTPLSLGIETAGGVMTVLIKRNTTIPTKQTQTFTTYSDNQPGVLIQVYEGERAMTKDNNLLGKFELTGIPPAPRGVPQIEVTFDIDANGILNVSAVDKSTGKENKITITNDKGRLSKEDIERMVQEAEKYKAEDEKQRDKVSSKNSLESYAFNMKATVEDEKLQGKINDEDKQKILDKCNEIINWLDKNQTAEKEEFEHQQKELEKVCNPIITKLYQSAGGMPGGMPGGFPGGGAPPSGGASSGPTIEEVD
row,SMILES,Kd [µM]
1,Cc1ccc(CNc2nc3c(N)ncnc3n2[C@@H]2O[C@H](CO)[C@@H](O)[C@H]2O)cc1,0.3
2,Nc1ncnc2c1nc(NCc1ccc(Cl)cc1)n2[C@@H]1O[C@H](CO)[C@@H](O)[C@H]1O,0.28
3,COc1nc2c(N)ncnc2n1[C@@H]1O[C@H](CO)[C@@H](O)[C@H]1O,> 1000
4,Nc1ncnc2c1nc(NCc1ccc(F)cc1)n2[C@@H]1O[C@H](CO)[C@@H](O)[C@H]1O,0.46
5,CNc1c(C(N)=O)c2c(N)ncnc2n1[C@@H]1O[C@H](CO)[C@@H](O)[C@H]1O,30
6,N#Cc1c(NCc2ccccc2)n([C@@H]2O[C@H](CO)[C@@H](O)[C@H]2O)c2ncnc(N)c12,2.8
7,CN(C)c1nc2c(N)ncnc2n1[C@@H]1O[C@H](CO)[C@@H](O)[C@H]1O,> 1000
8,CNc1c(C#N)c2c(N)ncnc2n1[C@@H]1O[C@H](CO)[C@@H](O)[C@H]1O,3.3
9,CNc1nc2c(N)ncnc2n1[C@@H]1O[C@H](C)[C@@H](O)[C@H]1O,27
10,CNc1nc2c(N)ncnc2n1[C@@H]1O[C@H](CO)[C@@H](O)[C@H]1O,17
11,Nc1ncnc2c1nc(NCc1ccccc1)n2[C@@H]1O[C@H](CO)[C@@H](O)[C@H]1O,1.4
12,Nc1ncnc2c1nc(NCc1ccc3ncccc3c1)n2[C@@H]1O[C@H](CO)[C@@H](O)[C@H]1O,0.72
13,Nc1ncnc2c1nc(N)n2[C@@H]1O[C@H](CO)[C@@H](O)[C@H]1O,7
14,Nc1ncnc2c1nc(NCc1ccc(Cl)c(Cl)c1)n2[C@@H]1O[C@H](CO)[C@@H](O)[C@H]1O,3.5
15,C[C@H]1O[C@@H](n2cnc3c(N)ncnc32)[C@H](O)[C@@H]1O [5'-Deoxyadenosine],130
16,Nc1ncnc2c1ncn2[C@@H]1O[C@H](COP(=O)(O)OP(=O)(O)O)[C@@H](O)[C@H]1O [ADENOSINE DIPHOSPHATE],0.32
17,Nc1ncnc2c1ncn2[C@@H]1O[C@H](CO)[C@@H](O)[C@H]1O [ADENOSINE],110

# Same assay, conditions: read-out: pKd (converted)
row,SMILES,Kd [µM]
1,NC(=O)c1cn([C@@H]2O[C@H](CO)[C@@H](O)[C@H]2O)c2ncnc(N)c12 [SANGIVAMYCIN],3.24
2,N#Cc1cn([C@@H]2O[C@H](CO)[C@@H](O)[C@H]2O)c2ncnc(N)c12 [TOYOCAMYCIN],91.2
3,Nc1ncnc2c1ccn2[C@@H]1O[C@H](CO)[C@@H](O)[C@H]1O [TUBERCIDIN],28.2
